Measured values: PMC9237996 (Toxicological Sciences, 2022)
Read-outs that look alike come from different tables or passages of the source.

Key:
[1] = target: bile salt export pump (BSEP) (Homo sapiens, UniProt O95342); assay: BSEP membrane vesicle taurocholate transport inhibition; assay type: biochemical
Procedure, shortened: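 ATP-dependent taurocholate uptake into membrane vesicles carrying human BSEP. Transport inhibition was measured across several taurocholate concentrations crossed with several test-compound concentrations. Data were fit with Michaelis-Menten kinetics to give the Ki and the inhibition type. These values were then used as inputs to DILIsym v6A.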

HepG2 cells [2] = assay: Seahorse oxygen consumption rate; assay type: cell-based; conditions: DILIsym input parameter
Procedure, shortened: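 Oxygen consumption rate was measured in HepG2 cells after 24 h incubation with the test compound. It was related to intracellular compound concentration, measured by LC/MS/MS on a parallel culture with lysate values corrected for lysate and cell volume. Three independent studies were run on HepG2 cells, each in triplicate. The data were translated into DILIsym v6A mitochondrial-dysfunction parameters (ETC inhibition, uncoupling).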

HepG2 cells [3] = assay: ROS formation by dihydroethidium; assay type: cell-based; conditions: for RNS/ROS production rate constant 1: DILIsym input parameter, oxidative stress
Procedure, shortened: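 HepG2 cells were exposed to a range of test-compound concentrations for 6 or 24 h, and ROS formation was read by dihydroethidium fluorescence. Three independent studies were run, each in triplicate. Intracellular compound level came from LC/MS/MS of cell lysate from a parallel culture, corrected for lysate and cell volume. DILIsym oxidative-stress parameters were fit by simulating the data under a steady-state in vitro dosing scheme.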

[4] = 12 weeks, clinical data, cited from earlier work

Sequence of bile salt export pump (BSEP) (O95342 whole entry): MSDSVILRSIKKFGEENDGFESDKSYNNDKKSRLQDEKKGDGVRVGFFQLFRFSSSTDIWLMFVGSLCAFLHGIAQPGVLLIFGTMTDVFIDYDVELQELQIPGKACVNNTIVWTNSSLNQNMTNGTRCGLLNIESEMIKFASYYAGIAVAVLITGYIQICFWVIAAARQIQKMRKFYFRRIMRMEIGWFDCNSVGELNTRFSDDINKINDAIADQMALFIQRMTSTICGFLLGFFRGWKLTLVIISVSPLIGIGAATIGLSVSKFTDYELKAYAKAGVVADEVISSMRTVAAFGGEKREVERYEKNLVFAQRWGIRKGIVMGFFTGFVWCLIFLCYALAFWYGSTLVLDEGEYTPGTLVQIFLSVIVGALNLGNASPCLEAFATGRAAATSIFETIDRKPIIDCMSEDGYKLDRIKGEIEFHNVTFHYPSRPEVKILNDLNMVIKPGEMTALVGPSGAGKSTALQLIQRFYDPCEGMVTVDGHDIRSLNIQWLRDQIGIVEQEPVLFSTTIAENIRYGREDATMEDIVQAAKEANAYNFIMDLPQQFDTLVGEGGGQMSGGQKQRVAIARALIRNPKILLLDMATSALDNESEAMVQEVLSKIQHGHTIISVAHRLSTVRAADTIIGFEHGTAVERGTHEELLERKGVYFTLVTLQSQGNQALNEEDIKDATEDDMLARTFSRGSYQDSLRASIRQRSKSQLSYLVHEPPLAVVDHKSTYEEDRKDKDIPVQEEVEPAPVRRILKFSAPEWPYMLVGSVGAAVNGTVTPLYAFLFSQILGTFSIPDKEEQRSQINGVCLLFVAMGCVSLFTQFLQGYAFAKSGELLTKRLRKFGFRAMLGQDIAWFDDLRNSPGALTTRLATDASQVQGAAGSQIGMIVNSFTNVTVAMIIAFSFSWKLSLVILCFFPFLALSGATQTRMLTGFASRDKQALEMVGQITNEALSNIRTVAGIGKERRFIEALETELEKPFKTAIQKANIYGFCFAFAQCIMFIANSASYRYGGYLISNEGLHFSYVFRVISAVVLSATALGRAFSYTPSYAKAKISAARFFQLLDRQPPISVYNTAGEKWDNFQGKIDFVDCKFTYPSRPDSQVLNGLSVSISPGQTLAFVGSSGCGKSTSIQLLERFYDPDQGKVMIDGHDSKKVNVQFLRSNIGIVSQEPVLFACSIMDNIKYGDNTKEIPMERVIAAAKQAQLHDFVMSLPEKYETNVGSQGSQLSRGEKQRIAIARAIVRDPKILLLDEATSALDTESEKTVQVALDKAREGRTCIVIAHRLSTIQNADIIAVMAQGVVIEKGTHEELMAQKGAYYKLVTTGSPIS

With Cc1cc(C[C@@H](NC(=O)N2CCC(c3cc4ccccc4[nH]c3=O)CC2)C(=O)N2CCN(C3CCN(C)CC3)CC2)cc2cn[nH]c12 [Zavegepant, zavegepant] the “BSEP inhibition alpha value” [1] was 1.368 Dimensionless, the Ki [1] was greater than 340 µM and the “mode of inhibition for BSEP” value [1] was “mixed”. The “Coefficient for ETC Inhibition 3” value (HepG2 cells [2]; mitochondrial dysfunction) was 2 µM, the “Coefficient for ETC inhibition 1” value (HepG2 cells [2]; mitochondrial dysfunction) was 1600 µM and the “Max inhibitory effect for ETC inhibition 3” value (from here on “Max inhibitory effect”) (HepG2 cells [2]; mitochondrial dysfunction) was 1.5 Dimensionless. The “RNS/ROS production rate constant 1” value (HepG2 cells [3]) was “No ROS production” and the “Oxidative stress / increase in ROS in vitro” value (HepG2 cells [3]; qualitative, DHE staining, HepG2, 24-h incubation) was “did not cause an increase in ROS”.
In the case of O=C(N[C@@H]1CC[C@@H](c2cccc(F)c2F)CN(CC(F)(F)F)C1=O)N1CCC(n2c(=O)[nH]c3ncccc32)CC1 [Telcagepant, telcagepant], the Ki [1] is reported as 19 µM, the “mode of inhibition for BSEP” value [1] is reported as “mixed” and the “BSEP inhibition alpha value” ([1]; Telcagepant—High parameter set) is reported as 4.32 Dimensionless. The “BSEP inhibition alpha value” ([1]; Telcagepant—Low parameter set) was 4.32 Dimensionless, the “Uncoupler 1 effect Hill” value (HepG2 cells [2]; Telcagepant—High parameter set) was “No effect” and the “Uncoupler 1 effect Km” value (HepG2 cells [2]; Telcagepant—High parameter set) was “No effect”. The “Uncoupler 1 effect Vmax” value (HepG2 cells [2]; Telcagepant—High parameter set) was “No effect”, the “Uncoupler 1 effect Hill” value (HepG2 cells [2]; Telcagepant—Low parameter set) was “No effect” and the “Uncoupler 1 effect Km” value (HepG2 cells [2]; Telcagepant—Low parameter set) was “No effect”. The “Uncoupler 1 effect Vmax” value (HepG2 cells [2]; Telcagepant—Low parameter set) was “No effect”, the “RNS/ROS production rate constant 1” value (HepG2 cells [3]; Telcagepant—High parameter set) was 0.00035 mL/nmol/h and the “RNS/ROS production rate constant 1” value (HepG2 cells [3]; Telcagepant—Low parameter set) was 0.00035 mL/nmol/h. The “Observed ALT > 3X ULN in Clinic” value ([4]; 140 mg BID) was 1.9% (5/263) and the “Observed ALT > 3X ULN in Clinic” value ([4]; 280 mg BID) was 3.2% (8/265).
With N[C@@H]1c2cccnc2[C@H](OC(=O)N2CCC(n3c(=O)[nH]c4ncccc43)CC2)CC[C@H]1c1cccc(F)c1F [Rimegepant, rimegepant] the “BSEP inhibition alpha value” [1] was “Competitive”, the Ki [1] was 27.2 µM and the “mode of inhibition for BSEP” value [1] was “competitive”. For the same compound, the “Coefficient for ETC Inhibition 3” value (HepG2 cells [2]; mitochondrial dysfunction) was 1.89 µM, the “Coefficient for ETC inhibition 1” value (HepG2 cells [2]; mitochondrial dysfunction) was 3470 µM and the “Max inhibitory effect” value (HepG2 cells [2]; mitochondrial dysfunction) was 0.45 Dimensionless. For the same compound, the “Uncoupler 1 effect Hill” value (HepG2 cells [2]; mitochondrial dysfunction) was “No effect”, the “Uncoupler 1 effect Km” value (HepG2 cells [2]; mitochondrial dysfunction) was “No effect” and the “Uncoupler 1 effect Vmax” value (HepG2 cells [2]; mitochondrial dysfunction) was “No effect”. The “RNS/ROS production rate constant 1” value (HepG2 cells [3]) was 0.00035 mL/nmol/h.
With C[C@@H]1[C@H](c2c(F)ccc(F)c2F)C[C@H](NC(=O)c2cnc3c(c2)C[C@@]2(C3)C(=O)Nc3ncccc32)C(=O)N1CC(F)(F)F [Atogepant, atogepant] the “BSEP inhibition alpha value” [1] was 0.64 Dimensionless, the Ki [1] was 144 µM and the “Coefficient for ETC Inhibition 3” value (HepG2 cells [2]; mitochondrial dysfunction) was 0.1 µM. For the same compound, the “Coefficient for ETC inhibition 1” value (HepG2 cells [2]; mitochondrial dysfunction) was 38 170 µM, the “Max inhibitory effect” value (HepG2 cells [2]; mitochondrial dysfunction) was 0.2 Dimensionless and the “Uncoupler 1 effect Hill” value (HepG2 cells [2]; mitochondrial dysfunction) was “No effect”. The “Uncoupler 1 effect Km” value (HepG2 cells [2]; mitochondrial dysfunction) was “No effect”, the “Uncoupler 1 effect Vmax” value (HepG2 cells [2]; mitochondrial dysfunction) was “No effect” and the “RNS/ROS production rate constant 1” value (HepG2 cells [3]) was 0.000341 mL/nmol/h.
For C[C@@H]1[C@H](c2ccccc2)C[C@H](NC(=O)c2cnc3c(c2)C[C@@]2(C3)C(=O)Nc3ncccc32)C(=O)N1CC(F)(F)F [Ubrogepant, ubrogepant], the “BSEP inhibition alpha value” [1] was “No inhibition”, the “mode of inhibition for BSEP” value [1] was “mixed” and the “Max inhibitory effect” value (HepG2 cells [2]; mitochondrial dysfunction) was 0.4 Dimensionless. For the same compound, the “Uncoupler 1 effect Hill” value (HepG2 cells [2]; mitochondrial dysfunction) was 4.3 Dimensionless, the “Uncoupler 1 effect Vmax” value (HepG2 cells [2]; mitochondrial dysfunction) was 22.5 Dimensionless and the “RNS/ROS production rate constant 1” value (HepG2 cells [3]) was 0.000165 mL/nmol/h.
